Data on 18 compounds can be found in PubChem BioAssay.

Each structure is given as a SMILES string. Unmarked numbers belong to inactive results. Inconclusive results are not listed. Activity calls are given as the source filed them.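 How the source made its calls, unless noted: active means inhibition over a set limit, the all-compound mean plus 3 SD, in both replicate runs; inconclusive means over that limit in just one replicate run; inactive means at or under that limit in both runs.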

Experiment [1] is described as follows: S. cerevisiae growth inhibition in permissive medium (OD615), pilot counter-assay for S. cerevisiae lifespan shortening project, permissive growth control (AID 705;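 active means growth inhibition above 25% in both replicates, a cutoff set 3 SD above the mean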). As to conditions: OD615, 24 h, at 10 µM, hits give high values. In a few lines: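 System – S. cerevisiae with engineered DeaD lifespan system · Buffer or medium – SC raffinose/galactose permissive medium · Schedule – cells pre-grown 4 h, then 24 h compound exposure, 30 °C humidified · Technique – culture turbidity as optical density at 615 nm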

Experiment [2] is described as follows: S. cerevisiae growth inhibition in restrictive medium, OD615, pilot screen, restrictive growth control, yeast lifespan reduction project (AID 706;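 active means growth inhibition above a set limit, 3 SD over mean compound inhibition, in both replicates, cut at about 43% in these data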;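 further: modified DeaD lifespan yeast strain shifted to restrictive glucose medium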). Particulars: OD615, 48 h, at 10 µM, hits give high values. In a few lines: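 Material: engineered S. cerevisiae DeaD strain / Medium: glucose-based CSMM-D restrictive medium / Compound: single dose of 10 µM compound final, 0.25% DMSO / Timing: 4 h pre-incubation, 48 h exposure at 30 °C / Technique: OD615 absorbance reading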

Experiment [3] in a line: doxorubicin toxicity protection in MRP-1 cells – H69AR cells, CellTiter-Glo, duplicate, MRP-1 activator project, pilot screen (AID 807;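 active means viability increase at or above a cutoff of the median across tested compounds plus 3 SD, cut at about 8.5% in these data, passing the limit was not always enough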;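 further: compound pretreatment 18-22 h then 72 h combined with doxorubicin; 0% = doxorubicin alone and 100% = vehicle without doxorubicin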). As to conditions: H69AR viability with doxorubicin, CellTiter-Glo luminescence; at 10 µM; hits give high values. (In general: Cellular ATP, detected with luciferase, serves as a proxy for viable cell number.)
A short description of experiment [4]: viability of HCT116 without oncogenic beta-catenin – human colon tumor cells, pilot screen (AID 823;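 active means cell viability at or below a set limit in both duplicate runs, the limit being the all-compound median minus 4 SD, cut at about 23% in these data, passing the limit was not always enough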;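 further: 0% = wells killed by 20 µM Hyamine and 100% = untreated DMSO cell wells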). Particulars: HCT116 beta-catenin knockout viability, CellTiter-Glo, 60 h; at 10 µM; hits give low values.
The nature of experiment [5]: viability of PTEN-null HCT116 cells – cell-based, HCT116 clonal line, CellTiter-Glo, pilot screen (AID 824;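 active means viability at or below 27.92% in each of two runs, the all-compound median minus 4 SD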;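 further: 0% = 20 µM Hyamine control and 100% = vehicle cell control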). Particulars: HCT116 PTEN-deleted viability, 60 h, at 10 µM, hits give low values.
A short description of experiment [6]: RAM pathway blockade in budding yeast – dse1pr::URA3 reporter, 5-FOA selection, pilot screen (AID 869).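 Further: 0% = DMSO wells with no growth and 100% = 10 µM 1-NA-PP1 with full growth; RAM network block rescues cells from 5-FOA so hits raise OD615 growth.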 Particulars: S. cerevisiae dse1pr::URA3 5-FOA growth, OD615, 2 d; at 10 µM; hits give high values; strain carries analog-sensitive mutant Cbk1 kinase.
Experiment [7] can be described thus: RAM signaling pathway blockade in yeast – S. cerevisiae, Pdr1DBD-CYC8 efflux-inhibited sensitized strain, primary screen (AID 1298;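 active means RAM network inhibition above 8.4% in each of two replicates, 3 SD over the compound average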;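 further: 0% = DMSO untreated cells without growth and 100% = 10 µM 1-NA-PP1 full growth; higher means more yeast growth rescued from 5-FOA killing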). Particulars: S. cerevisiae cbk1-as DSE1-URA3 strain, 5-FOA growth OD615, 2 d; at 50 µM; hits give high values.

`N#CCCN1CCN(S(=O)(=O)c2ccc(S(=O)(=O)N3CCCCCC3)cc2)CC1`: the growth inhibition in experiment [1] is 1.57%; in experiment [2] it was -16.9%. Besides, the viability increase in experiment [3] was -2.09%. Also, the viability (as a rule, a read-out of living cells in per cent, often relative to untreated cells) in experiment [4] is 97.4%; in experiment [5], 94.3%. Further, the inhibition (as a rule, the drop in the measured response relative to a control, in per cent) in experiment [6] is 0.525%. In experiment [7], the RAM network inhibition is 11.9%.

For `COc1ccc(-c2nnc(SCC(=O)Nc3cc(F)ccc3C)o2)cc1`, the growth inhibition in experiment [1] was -4.83%; in experiment [2] it was 4.39%. In experiment [3], the viability increase was 1.69%. In addition, the viability in experiment [4] is 101%; in experiment [5] it was 97.6%. Moreover, the inhibition in experiment [6] is 2.44%. Besides, the RAM network inhibition in experiment [7] is 0.58%.

For the compound `CC1(C)CC(=O)C=C(NCCc2ccc(S(N)(=O)=O)cc2)C1`, the growth inhibition in experiment [1] is -8.44%; in experiment [2], -12%. Also, the viability increase in experiment [3] is -0.64%. Further, the viability in experiment [4] was 94.3%; in experiment [5], 96.2%. The inhibition in experiment [6] is 1.18%. Besides, the RAM network inhibition in experiment [7] is 1.82%.

With `Cc1cc(NC(=O)CSc2nc3c(c(=O)n2-c2ccccc2)SC(C)C3)no1` (stereo unspecified), the values for the growth inhibition in experiment [1] and in experiment [2] were -3.02% and -11.7%, respectively. Besides, in experiment [3], the viability increase was -2.58%. Further, the viability in experiment [4] was 93%; in experiment [5], 91.2%. In addition, the inhibition in experiment [6] is 4.66%. Besides, the RAM network inhibition in experiment [7] was 1.22%.

Regarding `O=C(NCCCNCc1ccccc1)c1ccc(/C=N/O)nc1`, the growth inhibition in experiment [1] is -8.54%; in experiment [2], -12.5%. Moreover, the viability increase in experiment [3] is -1.94%. Moreover, the viability in experiment [4] is 93.2%; in experiment [5], 97.9%. In addition, in experiment [6], the inhibition was 1.73%. The RAM network inhibition in experiment [7] was 3.09%.

`CC1CCN(S(=O)(=O)c2ccc3c(c2)oc(=O)n3CC(=O)N2c3ccccc3CC2C)CC1` (stereo unspecified): the values for the growth inhibition in experiment [1] and in experiment [2] were -4.77% and -7.59%, respectively. Besides, the viability increase in experiment [3] is -4.28%. The viability in experiment [4] is 68.5%; in experiment [5], 52.9%. Further, the inhibition in experiment [6] was 2.85%. Besides, the RAM network inhibition in experiment [7] was 7.34%.

For the compound `COCn1c(-c2cccc(Br)c2)nc2ccccc21`, the growth inhibition in experiment [1] is -10.2%; in experiment [2] it was 3.42%. The viability increase in experiment [3] is -4.2%. Further, the viability in experiment [4] is 85.2%; in experiment [5] it was 86.8%. Also, in experiment [6], the inhibition was 1.17%. Besides, in experiment [7], the RAM network inhibition is 3.8%.

`COc1ccccc1N(C(=O)NCc1ccccc1)C1=NCC(C)S1` (stereo unspecified): the values for the growth inhibition in experiment [1] and in experiment [2] were -16% and -11.9%, respectively. Moreover, the viability increase in experiment [3] is -3.44%. Moreover, the results for the viability in experiment [4] and in experiment [5] were 93.4% and 89.2%, respectively. Further, the inhibition in experiment [6] was 2.22%. For the same compound, the RAM network inhibition in experiment [7] is 7.42%.

Consider `O=C(C(c1ccccc1)c1ccccc1)N1CCOCC1`, for which the growth inhibition in experiment [1] is -6.96%; in experiment [2], 1.92%. Moreover, the viability increase in experiment [3] was -1.34%. Moreover, the viability in experiment [4] was 100%; in experiment [5] it was 95.9%. Also, the inhibition in experiment [6] is 0.87%. Further, the RAM network inhibition in experiment [7] is 0.31%.

Consider `CCN(CC)S(=O)(=O)c1cccc(-c2nnc(SCc3nnc(-c4cccs4)o3)n2N)c1`, for which the growth inhibition is 5.53% in experiment [1] and 46.4% (active) in experiment [2]. Further, the viability increase in experiment [3] was 0.28%. Moreover, the viability is 86.5% in experiment [4] and 92.5% in experiment [5]. Also, the inhibition in experiment [6] was 1.85%. Besides, in experiment [7], the RAM network inhibition is 3.12%.

Consider `COc1ccc(N2CCC(CNC(=O)Nc3ccc(C)c(C)c3)C2)cc1` (stereo unspecified), for which the growth inhibition in experiment [1] was -8.33%; in experiment [2], -2.14%. In addition, in experiment [3], the viability increase was 1.23%. The viability was 91.2% in experiment [4] and 74.8% in experiment [5]. For the same compound, in experiment [6], the inhibition is 0.77%. Further, the RAM network inhibition in experiment [7] was 2.95%.

Regarding `CCOc1ccccc1NC(=O)CSc1nnc(-c2ccco2)n1Cc1ccco1`, the growth inhibition in experiment [1] is 3.23%; in experiment [2] it was 2.22%. Further, in experiment [3], the viability increase is -2.48%. Besides, the viability in experiment [4] is 95.7%; in experiment [5], 88.2%. Moreover, the inhibition in experiment [6] was -0.165%. In experiment [7], the RAM network inhibition is 3.85%.

For `O=C(Cn1cc2c(n1)CCCCC2)N1CCCCC1`, the growth inhibition in experiment [1] was -4.8%; in experiment [2] it was -5.9%. Besides, the viability increase in experiment [3] was -0.82%. The viability in experiment [4] was 98.5%; in experiment [5] it was 92.4%. The inhibition in experiment [6] was 1.23%. In experiment [7], the RAM network inhibition is -2.24%.

As to `Cc1cc(C)n(/N=C/c2cccc(O)c2)c(=O)c1C(N)=O`, the growth inhibition in experiment [1] is -22.8%; in experiment [2] it was -22.5%. Moreover, in experiment [3], the viability increase is 1.95%. The viability is 99.7% in experiment [4] and 100% in experiment [5]. For the same compound, the inhibition in experiment [6] was 0.485%. The RAM network inhibition in experiment [7] was 4.4%.

With `Cn1c(=O)c2c(SCC(=O)NCc3ccco3)nc(CC(C)(C)C)nc2n(C)c1=O`, the growth inhibition in experiment [1] is -3.79%; in experiment [2], -0.895%. The viability increase in experiment [3] is -4.81%. Also, the viability in experiment [4] was 72.5%; in experiment [5] it was 70.6%. Moreover, the inhibition in experiment [6] is 0.775%. Further, in experiment [7], the RAM network inhibition is 5.97%.

Take `CC(C)Oc1ccc(C2CNC(=O)C2)cc1` (stereo unspecified): the growth inhibition is -1.04% in experiment [1] and 0.15% in experiment [2]. Moreover, in experiment [3], the viability increase was -0.24%. In addition, the results for the viability in experiment [4] and in experiment [5] were 102% and 103%, respectively. Besides, the inhibition in experiment [6] was 1.04%. For the same compound, the RAM network inhibition in experiment [7] was 0.1%.

Turning to `Cc1ccc2oc(=O)c3cnn(CC(=O)NCCN(C)C)c3c2c1`, the growth inhibition was -13% in experiment [1] and -11.6% in experiment [2]. In addition, the viability increase in experiment [3] is 0.12%. Moreover, the viability in experiment [4] is 101%; in experiment [5] it was 97.7%. Besides, the inhibition in experiment [6] is 0.365%. The RAM network inhibition in experiment [7] was 0.55%.

Regarding `COc1ccccc1N1CCN(C(=O)COc2ccc(C)cc2Br)CC1`, the figures for the growth inhibition in experiment [1] and in experiment [2] were -7.34% and -9.51%, respectively. In addition, the viability increase in experiment [3] was -1.4%. Also, the viability in experiment [4] was 83.5%; in experiment [5], 72.4%. For the same compound, the inhibition in experiment [6] was -0.16%. The RAM network inhibition in experiment [7] was 2.61%.
